According to ChEMBL document CHEMBL1138351, “Small, potent, and selective diaryl phosphonate inhibitors for urokinase-type plasminogen activator with in vivo antimetastatic properties” (J Med Chem, 2007):

Key:
[1] = Stability in human plasma after 3 hrs; format: ADME, cell-free; conditions: read-out: Stability
Summary of the method: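 Compound was added from 10 mM DMSO stock to human plasma at 200 µM final and shaken at 37 °C for up to 24 h. Aliquots were quenched in methanol and centrifuged. The supernatant was diluted with internal standard and analysed by LC/MS/MS in triplicate. Result is given as % parent compound remaining.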

[2] = molecular target: Urokinase-type plasminogen activator (Rattus norvegicus, UniProt P29598); test: Inhibition of rat uPA
[3] = molecular target: Urokinase-type plasminogen activator (Mus musculus, UniProt P06869); test: Inhibition of mouse uPA
[4] = molecular target: Plasminogen (Mus musculus, UniProt P20918); test: Inhibition of mouse plasmin
[5] = molecular target: Plasminogen (Rattus norvegicus, UniProt Q01177); test: Inhibition of rat plasmin
[6] = molecular target: Prothrombin (Rattus norvegicus, UniProt P18292); test: Inhibition of rat thrombin
[7] = molecular target: Prothrombin (Mus musculus, UniProt P19221); test: Inhibition of mouse thrombin
[8] = molecular target: Plasminogen (Homo sapiens, UniProt P00747); test: Inhibition of human plasmin
Summary of the method: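 Plasmin from human plasma at about 5 mU was preincubated with inhibitor (0–250 µM final) for 15 min at 37 °C. Substrate was S-2366 at 580 µM in Tris pH 7.4. Initial rate was read at 405 nm, in duplicate. IC50 came from a four-parameter logistic fit.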

[9] = molecular target: Prothrombin (Homo sapiens, UniProt P00734); test: Inhibition of human thrombin
Summary of the method: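 Human plasma thrombin was assayed at 37 °C in Tris pH 8.3. […] Initial rate was read at 405 nm, in duplicate. IC50 was obtained from a four-parameter logistic fit.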

[10] = Distribution coefficient, log D in octanol and phosphate buffer saline at pH 7.4; format: physicochemical; conditions: octanol/phosphate buffered saline
Summary of the method: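 A 10 mM DMSO stock was added to a 1:1 octanol/PBS pH 7.4 mixture. Measured in duplicate.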

[11] = Apparent solubility in phosphate buffered saline at pH 7.4 after 2 hrs; format: ADME
Summary of the method: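 Compounds were serially diluted from 10 mM DMSO stock into PBS pH 7.4 (2% DMSO final), giving 1–200 µM final at eight concentrations, in duplicate. Incubation was 2 h at 37 °C. Solubility was taken as the onset of increased absorbance at 620 nm.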

[12] = Chemical stability assessed as half life of hydrolysis at pH 1; format: physicochemical; conditions: buffer
[13] = Chemical stability assessed as half life of hydrolysis at pH 4; format: physicochemical; conditions: buffer
[14] = Chemical stability assessed as half life of hydrolysis at pH 7.4; format: physicochemical; conditions: buffer
[15] = Chemical stability assessed as half life of hydrolysis at pH 8.8; format: physicochemical; conditions: buffer
[16] = Antitumor activity aganist Brown Norwegian rat bearing BN472 tumor assessed as reduction of tumor size at 0.1 mg/kg, ip administered once daily after 4 days of tumor transplantation for 17 to 18 days relative to control; format: functional; set-up: scale not given: the % may be the effect or the level left; conditions: route intraperitoneal
Summary of the method: (§1)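 Rats bearing orthotopic BN472 breast tumours (grown three days) were dosed i.p. daily from day 4 for 17–18 days at 0.1 or 1 mg/kg. Vehicle-only i.p. controls were included. Tumour size and tumour weight were measured at the end of the treatment period and compared with controls.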

[17] = Antitumor activity against Brown Norwegian rat bearing BN472 tumor assessed as reduction of tumor size at 1 mg/kg, ip administered once daily after 4 days of tumor transplantation for 17 to 18 days relative to control; format: functional; set-up: scale not given: the % may be the effect or the level left; conditions: route intraperitoneal; summary of the method: as §1
[18] = Antitumor activity aganist Brown Norwegian rat bearing BN472 tumor assessed as reduction of tumor weight at 0.1 mg/kg, ip administered once daily after 4 days of tumor transplantation for 17 to 18 days relative to control; format: functional; set-up: scale not given: the % may be the effect or the level left; conditions: route intraperitoneal; summary of the method: as §1
[19] = Antitumor activity against Brown Norwegian rat bearing BN472 tumor assessed as reduction of tumor weight at 1 mg/kg, ip administered once daily after 4 days of tumor transplantation for 17 to 18 days relative to control; format: functional; set-up: scale not given: the % may be the effect or the level left; conditions: route intraperitoneal; summary of the method: as §1
[20] = Antimetastatic activity against Brown Norwegian rat bearing BN472 tumor assessed as decrease in number of lung foci at 0.1 mg/kg, ip administered once daily after 4 days of tumor transplantation for 17 to 18 days relative to control; format: functional; set-up: scale not given: the % may be the effect or the level left; conditions: route intraperitoneal
Summary of the method: (§2)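 BN472 breast tumours implanted orthotopically in rats and left to grow three days. From day 4, compounds were given i.p. daily for 17–18 days at 0.1 or 1 mg/kg. Controls received vehicle i.p. only. Lung foci were counted and axillary lymph nodes weighed at the end of treatment. Groups were compared with control at an unadjusted significance level of P 0.05.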

[21] = Antimetastatic activity against Brown Norwegian rat bearing BN472 tumor assessed as decrease in number of lung foci at 1 mg/kg, ip administered once daily after 4 days of tumor transplantation for 17 to 18 days relative to control; format: functional; set-up: scale not given: the % may be the effect or the level left; conditions: route intraperitoneal; summary of the method: as §2
[22] = Antimetastatic activity against Brown Norwegian rat bearing BN472 tumor assessed as reduction of axillary lymph node weight at 0.1 mg/kg, ip administered once daily after 4 days of tumor transplantation for 17 to 18 days relative to control; format: functional; set-up: scale not given: the % may be the effect or the level left; conditions: route intraperitoneal; summary of the method: as §2
[23] = Antimetastatic activity against Brown Norwegian rat bearing BN472 tumor assessed as reduction of axillary lymph node weight at 1 mg/kg, ip administered once daily after 4 days of tumor transplantation for 17 to 18 days relative to control; format: functional; set-up: scale not given: the % may be the effect or the level left; conditions: route intraperitoneal; summary of the method: as §2
[24] = Antimetastatic activity against Brown Norwegian rat bearing BN472 tumor assessed as reduction of interpectoral lymph node weight at 0.1 mg/kg, ip administered once daily after 4 days of tumor transplantation for 17 to 18 days relative to control; format: functional; set-up: scale not given: the % may be the effect or the level left; conditions: route intraperitoneal
[25] = Antimetastatic activity against Brown Norwegian rat bearing BN472 tumor assessed as reduction of interpectoral lymph node weight at 1 mg/kg, ip administered once daily after 4 days of tumor transplantation for 17 to 18 days relative to control; format: functional; set-up: scale not given: the % may be the effect or the level left; conditions: route intraperitoneal
[26] = test system: Rattus norvegicus; test: Toxicity in Brown Norwegian rat bearing BN472 tumor assessed as effect on body weight at 0.1 mg/kg, ip administered once daily after 4 days of tumor transplantation for 17 to 18 days relative to control; format: organism-based; set-up: dose 0.1 mg/kg, route intraperitoneal; conditions: in vivo
Summary of the method: (§3)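 Orthotopic BN472 breast tumour model in rats. Daily i.p. dosing at 0.1 or 1 mg/kg started on day 4 and ran 17–18 days, with vehicle-only i.p. controls. Side effects were assessed from body weight and the weights of several organs, compared with controls.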

[27] = test system: Rattus norvegicus; test: Toxicity in Brown Norwegian rat bearing BN472 tumor assessed as effect on body weight at 1 mg/kg, ip administered once daily after 4 days of tumor transplantation for 17 to 18 days relative to control; format: organism-based; set-up: dose 1 mg/kg, route intraperitoneal; conditions: in vivo; summary of the method: as §3
[28] = test system: Rattus norvegicus; test: Toxicity in Brown Norwegian rat bearing BN472 tumor assessed as increase in lung weight at 0.1 mg/kg, ip administered once daily after 4 days of tumor transplantation for 17 to 18 days relative to control; format: organism-based; set-up: dose 0.1 mg/kg, route intraperitoneal; conditions: in vivo; summary of the method: as §3
[29] = test system: Rattus norvegicus; test: Toxicity in Brown Norwegian rat bearing BN472 tumor assessed as increase in uterus weight at 0.1 mg/kg, ip administered once daily after 4 days of tumor transplantation for 17 to 18 days relative to control; format: organism-based; set-up: dose 0.1 mg/kg, route intraperitoneal; conditions: in vivo; summary of the method: as §3
[30] = test system: Rattus norvegicus; test: Toxicity in Brown Norwegian rat bearing BN472 tumor assessed as increase in uterus weight at 1 mg/kg, ip administered once daily after 4 days of tumor transplantation for 17 to 18 days relative to control; format: organism-based; set-up: dose 1 mg/kg, route intraperitoneal; conditions: in vivo; summary of the method: as §3
[31] = test system: Rattus norvegicus; test: Toxicity in Brown Norwegian rat bearing BN472 tumor assessed as decrease in spleen weight at 0.1 mg/kg, ip administered once daily after 4 days of tumor transplantation for 17 to 18 days relative to control; format: organism-based; set-up: dose 0.1 mg/kg, route intraperitoneal; scale not given: the % may be the effect or the level left; conditions: in vivo; summary of the method: as §3
[32] = test system: Rattus norvegicus; test: Toxicity in Brown Norwegian rat bearing BN472 tumor assessed as decrease in spleen weight at 1 mg/kg, ip administered once daily after 4 days of tumor transplantation for 17 to 18 days relative to control; format: organism-based; set-up: dose 1 mg/kg, route intraperitoneal; scale not given: the % may be the effect or the level left; conditions: in vivo; summary of the method: as §3
[33] = test system: Rattus norvegicus; test: Toxicity in Brown Norwegian rat bearing BN472 tumor assessed as decrease in liver weight at 0.1 mg/kg, ip administered once daily after 4 days of tumor transplantation for 17 to 18 days relative to control; format: organism-based; set-up: dose 0.1 mg/kg, route intraperitoneal; scale not given: the % may be the effect or the level left; conditions: in vivo; summary of the method: as §3
[34] = test system: Rattus norvegicus; test: Toxicity in Brown Norwegian rat bearing BN472 tumor assessed as decrease in liver weight at 1 mg/kg, ip administered once daily after 4 days of tumor transplantation for 17 to 18 days relative to control; format: organism-based; set-up: dose 1 mg/kg, route intraperitoneal; scale not given: the % may be the effect or the level left; conditions: in vivo; summary of the method: as §3
[35] = test system: Rattus norvegicus; test: Toxicity in Brown Norwegian rat bearing BN472 tumor assessed as increase in kidney weight at 0.1 mg/kg, ip administered once daily after 4 days of tumor transplantation for 17 to 18 days relative to control; format: organism-based; set-up: dose 0.1 mg/kg, route intraperitoneal; conditions: in vivo; summary of the method: as §3
[36] = test system: Rattus norvegicus; test: Toxicity in Brown Norwegian rat bearing BN472 tumor assessed as increase in kidney weight at 1 mg/kg, ip administered once daily after 4 days of tumor transplantation for 17 to 18 days relative to control; format: organism-based; set-up: dose 1 mg/kg, route intraperitoneal; conditions: in vivo; summary of the method: as §3
[37] = test system: Rattus norvegicus; test: Toxicity in Brown Norwegian rat bearing BN472 tumor assessed as decrease in adrenal weight at 0.1 mg/kg, ip administered once daily after 4 days of tumor transplantation for 17 to 18 days relative to control; format: organism-based; set-up: dose 0.1 mg/kg, route intraperitoneal; scale not given: the % may be the effect or the level left; conditions: in vivo; summary of the method: as §3
[38] = molecular target: Urokinase-type plasminogen activator (Homo sapiens, UniProt P00749)

Plasminogen (Mus musculus, UniProt P20918), sequence (P20918 98-581 limits assumed): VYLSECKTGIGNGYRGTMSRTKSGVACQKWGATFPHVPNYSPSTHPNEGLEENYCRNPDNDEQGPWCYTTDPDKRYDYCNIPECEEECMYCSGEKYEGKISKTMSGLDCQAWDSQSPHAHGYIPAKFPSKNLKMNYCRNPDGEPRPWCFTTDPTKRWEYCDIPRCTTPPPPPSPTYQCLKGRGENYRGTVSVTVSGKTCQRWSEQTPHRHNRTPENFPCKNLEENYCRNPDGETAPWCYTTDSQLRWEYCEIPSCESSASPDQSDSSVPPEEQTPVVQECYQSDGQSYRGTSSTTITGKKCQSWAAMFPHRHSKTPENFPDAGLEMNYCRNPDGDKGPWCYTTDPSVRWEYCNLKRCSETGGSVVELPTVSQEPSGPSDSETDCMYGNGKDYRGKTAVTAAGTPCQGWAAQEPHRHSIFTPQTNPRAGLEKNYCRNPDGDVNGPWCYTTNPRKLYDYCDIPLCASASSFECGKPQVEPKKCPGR
Plasminogen (Mus musculus, UniProt P20918), sequence (P20918 582-812 limits assumed): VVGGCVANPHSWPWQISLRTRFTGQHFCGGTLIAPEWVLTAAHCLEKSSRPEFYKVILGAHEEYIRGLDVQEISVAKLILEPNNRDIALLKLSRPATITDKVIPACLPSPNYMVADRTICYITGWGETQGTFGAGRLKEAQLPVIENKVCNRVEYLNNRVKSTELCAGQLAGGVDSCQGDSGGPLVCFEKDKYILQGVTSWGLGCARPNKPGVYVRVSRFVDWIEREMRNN
Urokinase-type plasminogen activator (Mus musculus, UniProt P06869), sequence (P06869 21-178 limits assumed): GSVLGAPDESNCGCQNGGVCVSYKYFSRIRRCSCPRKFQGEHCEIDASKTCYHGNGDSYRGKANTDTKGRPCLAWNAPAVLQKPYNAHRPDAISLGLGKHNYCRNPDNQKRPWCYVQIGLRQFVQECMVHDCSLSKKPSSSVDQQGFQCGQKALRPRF
Urokinase-type plasminogen activator (Mus musculus, UniProt P06869), sequence (P06869 180-433 limits assumed): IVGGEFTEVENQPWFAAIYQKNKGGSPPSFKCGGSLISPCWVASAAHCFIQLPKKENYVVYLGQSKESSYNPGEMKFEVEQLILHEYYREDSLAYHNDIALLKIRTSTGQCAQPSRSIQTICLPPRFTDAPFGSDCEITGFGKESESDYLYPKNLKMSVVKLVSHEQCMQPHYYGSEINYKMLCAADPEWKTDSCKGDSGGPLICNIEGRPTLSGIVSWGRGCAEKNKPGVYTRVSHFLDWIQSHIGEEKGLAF
Urokinase-type plasminogen activator (Rattus norvegicus, UniProt P29598), sequence (P29598 20-177 limits assumed): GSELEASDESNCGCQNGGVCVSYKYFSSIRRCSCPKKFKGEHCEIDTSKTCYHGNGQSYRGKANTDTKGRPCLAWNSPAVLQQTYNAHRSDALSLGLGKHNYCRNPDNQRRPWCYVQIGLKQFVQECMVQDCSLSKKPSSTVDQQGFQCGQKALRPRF
Urokinase-type plasminogen activator (Rattus norvegicus, UniProt P29598), sequence (P29598 179-432 limits assumed): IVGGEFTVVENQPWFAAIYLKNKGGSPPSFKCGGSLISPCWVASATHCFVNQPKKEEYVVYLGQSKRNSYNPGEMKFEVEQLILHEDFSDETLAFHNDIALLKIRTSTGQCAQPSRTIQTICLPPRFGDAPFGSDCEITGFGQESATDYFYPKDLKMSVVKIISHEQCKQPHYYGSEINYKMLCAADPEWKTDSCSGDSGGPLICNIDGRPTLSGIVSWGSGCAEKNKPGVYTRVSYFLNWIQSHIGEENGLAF
Plasminogen (Rattus norvegicus, UniProt Q01177), sequence (Q01177 97-581 limits assumed): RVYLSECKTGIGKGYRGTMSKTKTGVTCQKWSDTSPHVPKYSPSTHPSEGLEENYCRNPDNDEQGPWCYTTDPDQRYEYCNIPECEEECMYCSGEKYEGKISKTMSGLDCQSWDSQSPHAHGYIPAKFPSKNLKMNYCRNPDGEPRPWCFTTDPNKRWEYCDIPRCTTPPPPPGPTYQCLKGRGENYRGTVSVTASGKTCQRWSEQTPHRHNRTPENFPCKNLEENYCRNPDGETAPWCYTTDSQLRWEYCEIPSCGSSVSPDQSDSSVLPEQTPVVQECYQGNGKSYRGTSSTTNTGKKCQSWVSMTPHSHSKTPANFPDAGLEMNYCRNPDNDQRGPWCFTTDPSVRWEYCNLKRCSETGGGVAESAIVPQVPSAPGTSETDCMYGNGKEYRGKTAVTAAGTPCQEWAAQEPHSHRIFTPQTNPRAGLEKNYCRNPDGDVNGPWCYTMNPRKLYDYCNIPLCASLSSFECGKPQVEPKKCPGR
Plasminogen (Rattus norvegicus, UniProt Q01177), sequence (Q01177 582-812 limits assumed): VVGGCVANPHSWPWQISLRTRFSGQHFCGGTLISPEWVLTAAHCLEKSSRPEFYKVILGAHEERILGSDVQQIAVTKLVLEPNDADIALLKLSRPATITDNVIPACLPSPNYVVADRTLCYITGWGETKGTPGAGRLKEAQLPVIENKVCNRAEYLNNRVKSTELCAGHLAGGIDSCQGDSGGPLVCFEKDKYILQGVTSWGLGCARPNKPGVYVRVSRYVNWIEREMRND
Plasminogen (Homo sapiens, UniProt P00747), sequence (P00747 97-580 limits assumed): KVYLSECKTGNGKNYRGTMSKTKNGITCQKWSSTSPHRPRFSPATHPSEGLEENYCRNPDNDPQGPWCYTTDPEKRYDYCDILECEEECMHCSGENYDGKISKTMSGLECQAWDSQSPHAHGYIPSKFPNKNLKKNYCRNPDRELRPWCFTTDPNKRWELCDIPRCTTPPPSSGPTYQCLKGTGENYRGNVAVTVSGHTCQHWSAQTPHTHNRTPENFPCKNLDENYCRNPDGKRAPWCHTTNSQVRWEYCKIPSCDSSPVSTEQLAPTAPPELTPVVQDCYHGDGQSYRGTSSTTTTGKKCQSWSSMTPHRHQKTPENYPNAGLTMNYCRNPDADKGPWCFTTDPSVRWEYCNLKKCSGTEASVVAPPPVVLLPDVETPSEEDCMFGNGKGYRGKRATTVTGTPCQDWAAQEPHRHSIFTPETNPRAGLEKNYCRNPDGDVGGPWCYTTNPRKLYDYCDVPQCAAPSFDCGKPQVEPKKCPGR
Plasminogen (Homo sapiens, UniProt P00747), sequence (P00747 581-810 limits assumed): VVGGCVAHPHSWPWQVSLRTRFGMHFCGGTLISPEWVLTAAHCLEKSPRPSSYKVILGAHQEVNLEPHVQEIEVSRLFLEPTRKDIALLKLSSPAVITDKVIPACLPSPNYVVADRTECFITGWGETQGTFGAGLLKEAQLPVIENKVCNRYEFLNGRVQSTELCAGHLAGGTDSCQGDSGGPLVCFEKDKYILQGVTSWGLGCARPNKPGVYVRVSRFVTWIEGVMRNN

Work on `COC(=O)NC(Cc1ccc(NC(=N)N)cc1)P(=O)(Oc1ccccc1)Oc1ccccc1` (stereo not drawn) yielded a remaining at 3 h [1] of 63%, an IC50 [2] of 0.0195 µM and an IC50 [3] of 0.032 µM. For the same compound, the IC50 [4] was 25 µM, the IC50 [5] was 15 µM and the IC50 [6] was over 100 µM. For the same compound, the IC50 [7] was 42 µM, the IC50 [8] was 13 µM and the IC50 [9] was 17 µM. The logD [10] was 1.1, the solubility at 2 h [11] was over 200 µM and the half-life [12] was over 336 h. It also gave a half-life [13] of over 336 h, a half-life [14] of 120 h and a half-life [15] of 6 h. It also gave an Activity [16] of 17%, an Activity [17] of 11% and an Activity [18] of 27%. For the same compound, the Activity [19] was 9%, the Activity [20] was 29% and the Activity [21] was 61%. It also gave an Activity [22] of 46%, an Activity [23] of 61% and an Activity [24] of 10%. For the same compound, the Activity [25] was 8%, the Activity [26] was 168.5 g and the Activity [27] was 169.5 g. For the same compound, the Activity [28] was 3%, the Activity [29] was 30% and the Activity [30] was 36%. For the same compound, the Activity [31] was 17%, the Activity [32] was 12% and the Activity [33] was 2%. It also gave an Activity [34] of 3%, an Activity [35] of 3% and an Activity [36] of 8%. It also gave an Activity [37] of 3% and a Kapp [38] of 62000 M⁻¹ s⁻¹.
